# Measured values from ChEMBL document CHEMBL1121608, “Modification of the 5' position of purine nucleosides. 2. Synthesis and some cardiovascular properties of adenosine-5'-(N-substituted)carboxamides” (J Med Chem, 1980).
# Experiments:
# Canis familiaris [1] = test: Total time in minutes elapsed from the initiation of the change until return to the pretest value of blood pressure in coronary sinus of anesthetized dog at intravenous dosage of 0.001 mg/kg; type: functional, Canis lupus familiaris
# Canis familiaris [2] = test: Total time in minutes elapsed from the initiation of the change until return to the pretest value of heart rate in coronary sinus of anesthetized dog at intravenous dosage of 0.001 mg/kg; type: functional, Canis lupus familiaris
# Canis familiaris [3] = test: Total time in minutes elapsed from the initiation of the change until return to the pretest value of oxygen partial pressure in coronary sinus of anesthetized dog at intravenous dosage of 0.001 mg/kg; type: functional, Canis lupus familiaris
# Canis familiaris [4] = test: Tested for percent increase in coronary sinus partial pressure of oxygen (PO2) in open chest anesthetized dog at intravenous dosage of 0.001 mg/kg; type: functional, Canis lupus familiaris
# Canis familiaris [5] = test: Tested for the percent increase in aortic blood pressure (BP) in open chest anesthetized dog at intravenous dosage of 0.001 mg/kg; type: functional, Canis lupus familiaris, Artery
# In short: (§1)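 Open-chest anesthetized dogs, compound given iv at the stated dose. Aortic blood pressure is reported as the change from the control (pre-dose) value. Other set-up follows the group's earlier cardiovascular protocol.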
# Canis familiaris [6] = test: Total time in minutes elapsed from the initiation of the change until return to the pretest value of blood pressure in coronary sinus of anesthetized dog at intravenous dosage of 1 mg/kg; type: functional, Canis lupus familiaris
# Canis familiaris [7] = test: Total time in minutes elapsed from the initiation of the change until return to the pretest value of heart rate in coronary sinus of anesthetized dog at intravenous dosage of 1 mg/kg; type: functional, Canis lupus familiaris
# Canis familiaris [8] = test: Total time in minutes elapsed from the initiation of the change until return to the pretest value of oxygen partial pressure in coronary sinus of anesthetized dog at intravenous dosage of 1 mg/kg; type: functional, Canis lupus familiaris
# In short: (§2)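 Open-chest anesthetized dogs given compound by intravenous injection. Coronary sinus PO2 was monitored, and duration was the total time in minutes from the onset of the change until return to the pretest value.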
# Canis familiaris [9] = test: tested for the percent increase in heart rate (HR) in open chest anesthetized dog at intravenous dosage of 1 mg/kg; type: functional, Canis lupus familiaris
# Canis familiaris [10] = test: tested for the percent increase in aortic blood pressure (BP) in open chest anesthetized dog at intravenous dosage of 1 mg/kg; type: functional, Canis lupus familiaris, Artery
# In short: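 Open-chest anesthetized dogs received intravenous doses. Aortic blood pressure was recorded as the change from control.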
# Canis familiaris [11] = test: tested for percent increase in coronary sinus partial pressure of oxygen (PO2) in open chest anesthetized dog at intravenous dosage of 1 mg/kg; type: functional, Canis lupus familiaris
# Mus musculus [12] = test: Tested for the lethal dose in mice after administration intraperitoneally; type: functional; settings: ip
# In short: (§3)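 Male and female mice, three per dose group, were given the compound by the stated route in increments of 0.5 log doses. The LD50 was estimated as an approximate value.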
# Mus musculus [13] = test: Tested for the lethal dose in mice after administration perorally; type: functional; settings: po; in short: as §3
# Canis familiaris [14] = test: Total time in minutes elapsed from the initiation of the change until return to the pretest value of blood pressure in coronary sinus of anesthetized dog at intravenous dosage of 5 mg/kg; type: functional, Canis lupus familiaris
# Canis familiaris [15] = test: Total time in minutes elapsed from the initiation of the change until return to the pretest value of heart rate in coronary sinus of anesthetized dog at intravenous dosage of 5.00 mg/kg; type: functional, Canis lupus familiaris
# Canis familiaris [16] = test: Total time in minutes elapsed from the initiation of the change until return to the pretest value of oxygen partial pressure in coronary sinus of anesthetized dog at intravenous dosage of 5 mg/kg; type: functional, Canis lupus familiaris; in short: as §2
# Canis familiaris [17] = test: Tested for the percent increase in aortic blood pressure (BP) in open chest anesthetized dog at intravenous dosage of 5.00 mg/kg; type: functional, Canis lupus familiaris, Artery; in short: as §1
# Canis familiaris [18] = test: Tested for the percent increase in coronary sinus partial pressure of oxygen (PO2) in open chest anesthetized dog at intravenous dosage of 5.00 mg/kg; type: functional, Canis lupus familiaris
# [19] = Lethal dose in mice after intraperitoneal administration; type: toxicity, organism-based; settings: mouse, in vivo, ip; in short: as §3
# [20] = Lethal dose in mice after peroral administration; type: toxicity, organism-based; settings: mouse, in vivo, po; in short: as §3
# Canis familiaris [21] = test: Total time in minutes elapsed from the initiation of the change until return to the pretest value of blood pressure in coronary sinus of anesthetized dog at intravenous dosage of 10 mg/kg; type: functional, Canis lupus familiaris
# Canis familiaris [22] = test: Total time in minutes elapsed from the initiation of the change until return to the pretest value of heart rate in coronary sinus of anesthetized dog at intravenous dosage of 10 mg/kg; type: functional, Canis lupus familiaris
# Canis familiaris [23] = test: Total time in minutes elapsed from the initiation of the change until return to the pretest value of oxygen partial pressure in coronary sinus of anesthetized dog at intravenous dosage of 10 mg/kg; type: functional, Canis lupus familiaris; in short: as §2
# Canis familiaris [24] = test: Tested for percent increase in coronary sinus partial pressure of oxygen (PO2) in open chest anesthetized dog at intravenous dosage of 1.00 mg/kg; type: functional, Canis lupus familiaris
# Canis familiaris [25] = test: Tested for the percent increase in aortic blood pressure (BP) in open chest anesthetized dog at intravenous dosage of 1.00 mg/kg; type: functional, Canis lupus familiaris, Artery; in short: as §1
# Canis familiaris [26] = test: Tested for the percent increase in aortic blood pressure (BP) in open chest anesthetized dog at intravenous dosage of 10.00 mg/kg; type: functional, Canis lupus familiaris, Artery; in short: as §1
# Canis familiaris [27] = test: Tested for the percent increase in coronary sinus partial pressure of oxygen (PO2) in open chest anesthetized dog at intravenous dosage of 10.00 mg/kg; type: functional, Canis lupus familiaris
SMILES,Duration (Canis familiaris [6]) [min],Duration (Canis familiaris [7]) [min],Duration (Canis familiaris [8]) [min],HR (Canis familiaris [9]) [%],BP (Canis familiaris [10]) [mmHg],PO2 (Canis familiaris [11]) [%],LD50 [19] [mg/kg],LD50 [20] [mg/kg],further results
CCNC(=O)[C@H]1OC(n2cnc3c(N)[n+]([O-])cnc32)[C@H](O)[C@@H]1O (stereo partly drawn),–,–,–,–,–,–,–,–,Duration (Canis familiaris [1]): 120 min; Duration (Canis familiaris [2]): 120 min; Duration (Canis familiaris [3]): 120 min; PO2 (Canis familiaris [4]): 37%; BP (Canis familiaris [5]): 27 mmHg
Nc1ncnc2c1ncn2C1O[C@H](C(=O)NCc2ccccc2)[C@@H](O)[C@H]1O (stereo partly drawn),60,24,60,13,5,48,–,–,LD50 (Mus musculus [12]): 200 mg/kg; LD50 (Mus musculus [13]): > 1000 mg/kg
Nc1ncnc2c1ncn2C1O[C@H](C(=O)NC23CC4CC(CC(C4)C2)C3)[C@@H](O)[C@H]1O (stereo partly drawn),1,2,30,55,22,56,> 300,> 300,Duration (Canis familiaris [14]): 8 min; Duration (Canis familiaris [15]): 60 min; Duration (Canis familiaris [16]): 60 min; BP (Canis familiaris [17]): 5 mmHg; PO2 (Canis familiaris [18]): 209%
CCN(CC)CCNC(=O)[C@H]1OC(n2cnc3c(N)ncnc32)[C@H](O)[C@@H]1O (stereo partly drawn),0,0,6,–,–,–,50,> 1000,Duration (Canis familiaris [21]): 22 min; Duration (Canis familiaris [22]): 60 min; Duration (Canis familiaris [23]): 60 min; PO2 (Canis familiaris [24]): 57%; BP (Canis familiaris [25]): 0%; BP (Canis familiaris [26]): 7%; PO2 (Canis familiaris [27]): 25%
